Test results from ChEMBL document CHEMBL1240482, “Synthesis and antiproliferative evaluation of certain indeno[1,2-c]quinoline derivatives. Part 2” (J Med Chem, 2010).
The source made the active and inactive calls. The calls are words filed in the database; no cut-off is given here.

Columns and labels:
[1] = tested on: HeLa; assay: Cytotoxicity against human HeLa cells after 48 hrs by MTT assay; format: functional
In short: (§1)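 Cells grown in DMEM with 10% FBS at 37 °C and 5% CO2, seeded at 5 × 10^3 per well and allowed 24 h before drug. Serial dilutions from DMSO stocks applied for 48 h. MTT (2 mg/mL in PBS) added for 2 h, formazan dissolved in DMSO, absorbance read at 570 nm. GI50 interpolated by linear regression from at least three points in the 20-80% range; three independent experiments.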

[2] = tested on: SAS; assay: Cytotoxicity against human SAS cells after 48 hrs by MTT assay; format: functional; in short: as §1
[3] = tested on: A549; assay: Cytotoxicity against human A549 cells after 48 hrs by MTT assay; format: functional; conditions: A549, 48 h; in short: as §1
[4] = tested on: PC-3; assay: Cytotoxicity against human PC3 cells after 48 hrs by MTT assay; format: functional; conditions: PC-3, 48 h; in short: as §1
[5] = Cytotoxicity against human SKHep cells after 48 hrs by MTT assay; format: functional; in short: as §1
[6] = Cytotoxicity against human BT-483 cells after 48 hrs by MTT assay; format: functional; conditions: BT-483, 48 h; in short: as §1
[7] = Cytotoxicity against human Detroit 551 cells after 48 hrs by MTT assay; format: cell-based; in short: as §1
[8] = tested on: HeLa; assay: Selectivity index, ratio of IC50 for human Detroit 551 cells to IC50 for human HeLa cells; format: functional
[9] = tested on: SAS; assay: Selectivity index, ratio of IC50 for human Detroit 551 cells to IC50 for human SAS cells; format: functional
[10] = tested on: Detroit 551; assay: Selectivity index, ratio of IC50 for human Detroit 551 cells to IC50 for human A549 cells; format: functional
[11] = tested on: Detroit 551; assay: Selectivity index, ratio of IC50 for human Detroit 551 cells to IC50 for human PC3 cells; format: functional
[12] = tested on: Detroit 551; assay: Selectivity index, ratio of IC50 for human Detroit 551 cells to IC50 for human SKHep cells; format: functional
[13] = tested on: Detroit 551; assay: Selectivity index, ratio of IC50 for human Detroit 551 cells to IC50 for human BT-483 cells; format: functional
[14] = tested on: Nucleic Acid; assay: Binding affinity to pBR322; format: nucleic-acid assay; conditions: Escherichia coli
[15] = biological target: T1, DNA topoisomerase 1 (Homo sapiens) (UniProt P11387); assay: Inhibition of human topoisomerase 1 assessed as decrease in pBR322 mobility on agarose gel at 10 uM by electrophoresis
T1 sequence (whole entry): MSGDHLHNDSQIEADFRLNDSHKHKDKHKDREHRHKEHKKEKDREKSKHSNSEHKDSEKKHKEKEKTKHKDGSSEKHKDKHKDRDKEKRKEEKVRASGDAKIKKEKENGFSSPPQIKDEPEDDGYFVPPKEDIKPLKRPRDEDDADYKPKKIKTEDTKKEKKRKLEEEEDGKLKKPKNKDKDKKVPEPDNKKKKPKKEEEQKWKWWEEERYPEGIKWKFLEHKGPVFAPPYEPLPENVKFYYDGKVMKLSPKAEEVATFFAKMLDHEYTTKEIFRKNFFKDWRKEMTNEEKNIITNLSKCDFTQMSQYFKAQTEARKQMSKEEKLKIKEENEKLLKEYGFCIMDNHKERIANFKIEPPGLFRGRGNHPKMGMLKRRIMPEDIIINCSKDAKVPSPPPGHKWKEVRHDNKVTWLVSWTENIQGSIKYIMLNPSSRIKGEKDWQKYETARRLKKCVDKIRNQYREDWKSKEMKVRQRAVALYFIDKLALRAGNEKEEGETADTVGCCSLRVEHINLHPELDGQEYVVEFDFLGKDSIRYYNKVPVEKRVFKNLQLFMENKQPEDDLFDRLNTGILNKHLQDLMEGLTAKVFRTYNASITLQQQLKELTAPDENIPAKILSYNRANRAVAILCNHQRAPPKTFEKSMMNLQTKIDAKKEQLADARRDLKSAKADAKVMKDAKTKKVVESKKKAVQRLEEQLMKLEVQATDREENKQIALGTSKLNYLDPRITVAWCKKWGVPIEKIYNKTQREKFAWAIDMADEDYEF
In short: (§2)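 Enzyme preincubated with compound before DNA addition; reaction run 30 min at 37 °C and stopped with SDS. Products resolved on 1% agarose, stained with ethidium bromide, quantified by densitometry.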

[16] = biological target: T2, DNA topoisomerase 1 (Homo sapiens, UniProt P11387); assay: Inhibition of human topoisomerase 1 assessed as decrease in pBR322 mobility on agarose gel by electrophoresis; in short: as §2
T2 sequence (P11387 whole entry): T1 sequence (whole entry)

[17] = species: Homo sapiens; assay: Inhibition of human topoisomerase 2 assessed as decrease in pBR322 mobility on agarose gel at 10 uM by electrophoresis; in short: as §2
[18] = Inhibition of human topoisomerase 2 assessed as decrease in pBR322 mobility on agarose gel by electrophoresis; in short: as §2

Activity [14] | inhibition [15] | IC50 [16] | inhibition [17] | IC50 [18] | SMILES | GI50 ([1]; read-out: GI50) | GI50 ([1]; read-out: pGI50 (converted)) | GI50 [2] | GI50 [3] | GI50 [4] | GI50 [5] | GI50 [6] | GI50 at 48 h [7] | RatioGI50 [8] | RatioGI50 [9] | RatioGI50 [10] | RatioGI50 [11] | RatioGI50 [12] | RatioGI50 [13]
Active | 48% | 12.8 µM | 74% | 6.44 µM | COc1ccc2c(c1)/C(=N\OCCN1CCCC1)c1c-2c(N2CCNCC2)nc2ccccc12 | 570 nM | 575 nM | 2.43 µM | 0.5 µM | 3.37 µM | 680 nM | 1.43 µM | 1.47 µM | 2.58 | 0.6 | 4.63 | 0.44 | 2.16 | 1.03
Active | 28% | 16.5 µM | 50% | 10.1 µM | COc1ccc2c(c1)/C(=N\OCCN1CCCCC1)c1c-2cnc2ccccc12 | 2670 nM | 2690 nM | 7.18 µM | 8.48 µM | 6.38 µM | 5260 nM | 5.17 µM | 6.3 µM | 2.36 | 0.88 | 0.74 | 0.99 | 1.2 | 1.22
